Values after ≈ are worked out from the molar mass of the structure shown. A value given as a limit tells only on which side of the number the result lay.

The test system of data set [1] is HEK293. In words: Cytotoxicity against HEK293 cells. In kind it is toxicity, cell-based, Homo sapiens.
Data set [2] relates to Staphylococcus aureus. Nature of the data set: Antibacterial activity against rifampicin resistant Staphylococcus aureus harboring RpoBH481Y mutant assessed as inhibition of bacterial growth. In kind it is functional.
Data set [3] relates to Escherichia coli. Nature of the data set: Antibacterial activity against Escherichia coli assessed as inhibition of bacterial growth. The data set is classed as functional. The method, boiled down:
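Run in duplicate, with the same result obtained in each trial.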

Data set [4] deals with Staphylococcus aureus. In words: Antibacterial activity against Staphylococcus aureus harboring RpoBH481Y/ParCS80F/GyrAS84L triple mutant assessed as inhibition of bacterial growth. In kind it is functional.
In data set [5] the test system is Staphylococcus aureus. In words: Antibacterial activity against wild type Staphylococcus aureus assessed as inhibition of bacterial growth. The data set is classed as functional.
The test system of data set [6] is Staphylococcus aureus. In words: Antibacterial activity against ciprofloxacin resistant Staphylococcus aureus harboring ParCS80F and GyrAS84L double mutant assessed as inhibition of bacterial growth. In kind it is functional.

For orientation: IC50 means the midpoint of a concentration-inhibition curve. Broadly, the MIC is the lowest concentration found to suppress growth. With `CC(=O)O[C@H]1[C@H](C)[C@H](O)[C@H](C)[C@@H](O)[C@@H](C(C)OC(=O)C(C)(C)CC(=O)N[C@@H]2CCCCN(c3c(F)cc4c(=O)c(C(=O)O)cn(C5CC5)c4c3Cl)C2)/C=C/C=C(/C)C(=O)NC2=CC(=O)c3c(c(O)c(C)c4c3C(=O)[C@@](C)(O/C=C/[C@H](O[C@H]3C[C@@H]5OCO[C@@H]5[C@@H](C)O3)[C@H]1C)O4)C2=O` (some centres not stated), the IC50 in data set [1] is over 64 µg/mL. The MIC in data set [2] is 16 µg/mL (≈ 11.8 µM); in data set [3], over 64 µg/mL; in data set [4], over 64 µg/mL; in data set [5], 16 µg/mL (≈ 11.8 µM); in data set [6] it was 16 µg/mL (≈ 11.8 µM).

In the case of `CC(=O)O[C@H]1[C@H](C)[C@H](O)[C@H](C)[C@@H](O)[C@@H](C(C)OC(=O)C(C)(C)CC(=O)O)/C=C/C=C(/C)C(=O)Nc2c3oc4cc(NC5(c6c(F)cc7c(=O)c(C(=O)O)cn8c7c6OC[C@@H]8C)CC5)cc(O)c4nc-3c3c4c(c(C)c(O)c3c2=O)O[C@](C)(O/C=C/[C@H](O[C@H]2C[C@@H]3OCO[C@@H]3[C@@H](C)O2)[C@H]1C)C4=O` (some centres not stated), the IC50 in data set [1] is over 64 µg/mL. For the same compound, the MIC is 32 µg/mL (≈ 22.8 µM) in data set [2]; 4 µg/mL (≈ 2.85 µM) in data set [3]; over 64 µg/mL in data set [4]; 8 µg/mL (≈ 5.7 µM) in data set [5]; 8 µg/mL (≈ 5.7 µM) in data set [6].

`CC(=O)O[C@H]1[C@H](C)[C@H](O)[C@H](C)[C@@H](O)[C@@H](C(C)OC(=O)C(C)(C)CC(=O)NC2(c3c(F)cc4c(=O)c(C(=O)O)cn5c4c3OC[C@@H]5C)CC2)/C=C/C=C(/C)C(=O)NC2=CC(=O)c3c(c(O)c(C)c4c3C(=O)[C@@](C)(O/C=C/[C@H](O[C@H]3C[C@@H]5OCO[C@@H]5[C@@H](C)O3)[C@H]1C)O4)C2=O` (some centres not stated) displayed an IC50 in data set [1] of over 64 µg/mL. Also, the MIC is over 64 µg/mL in data set [2]; over 64 µg/mL in data set [3]; over 64 µg/mL in data set [4]; 8 µg/mL (≈ 6.24 µM) in data set [5]; 8 µg/mL (≈ 6.24 µM) in data set [6].

In data set [1], `COc1c(N2CCN(C(=O)CC(C)(C)C(=O)OC(C)[C@H]3/C=C/C=C(/C)C(=O)NC4=CC(=O)c5c(c(O)c(C)c6c5C(=O)[C@@](C)(O/C=C/[C@H](O[C@H]5C[C@@H]7OCO[C@@H]7[C@@H](C)O5)[C@@H](C)[C@@H](OC(C)=O)[C@H](C)[C@H](O)[C@H](C)[C@H]3O)O6)C4=O)C(C)C2)c(F)cc2c(=O)c(C(=O)O)cn(C3CC3)c12` (some centres not stated) displayed a 50% inhibitory concentration (IC50) of 21 µg/mL (≈ 15.7 µM). In addition, the MIC in data set [2] is over 64 µg/mL; in data set [3], over 64 µg/mL; in data set [4], over 64 µg/mL; in data set [5] it was 64 µg/mL (≈ 47.8 µM); in data set [6], 32 µg/mL (≈ 23.9 µM).

`CC(=O)O[C@H]1[C@H](C)[C@H](O)[C@H](C)[C@@H](O)[C@@H](C(C)OC(=O)C(C)(C)CC(=O)O)/C=C/C=C(/C)C(=O)Nc2c3oc4cc(N5CCN(c6cc7c(cc6F)c(=O)c(C(=O)O)cn7C6CC6)CC5)cc(O)c4nc-3c3c4c(c(C)c(O)c3c2=O)O[C@](C)(O/C=C/[C@H](O[C@H]2C[C@@H]3OCO[C@@H]3[C@@H](C)O2)[C@H]1C)C4=O` (some centres not stated) returned an IC50 in data set [1] of over 64 µg/mL. The MIC in data set [2] was 32 µg/mL (≈ 22.6 µM); in data set [3], 8 µg/mL (≈ 5.65 µM); in data set [4], over 64 µg/mL; in data set [5], 0.5 µg/mL (≈ 0.353 µM); in data set [6], 0.5 µg/mL (≈ 0.353 µM).

`CC(=O)O[C@H]1[C@H](C)[C@H](O)[C@H](C)[C@@H](O)[C@@H](C(C)OC(=O)C(C)(C)CC(=O)O)/C=C/C=C(/C)C(=O)Nc2c3oc4cc(NCCCN5CCN(c6cc7c(cc6F)c(=O)c(C(=O)O)cn7C6CC6)CC5)cc(O)c4nc-3c3c4c(c(C)c(O)c3c2=O)O[C@](C)(O/C=C/[C@H](O[C@H]2C[C@@H]3OCO[C@@H]3[C@@H](C)O2)[C@H]1C)C4=O` (some centres not stated) displayed a concentration for half-maximal inhibition (IC50) in data set [1] of 44 µg/mL (≈ 29.9 µM). Also, the MIC in data set [2] is 8 µg/mL (≈ 5.43 µM); in data set [3], 16 µg/mL (≈ 10.9 µM); in data set [4], over 64 µg/mL; in data set [5] it was 4 µg/mL (≈ 2.71 µM); in data set [6], 4 µg/mL (≈ 2.71 µM).

In the case of `CC(=O)O[C@H]1[C@H](C)[C@H](O)[C@H](C)[C@@H](O)[C@@H](C(C)OC(=O)C(C)(C)CC(=O)N2Cc3cc(-c4ccc5c(=O)c(C(=O)O)cn(C6CC6)c5c4OC(F)F)ccc3[C@H]2C)/C=C/C=C(/C)C(=O)NC2=CC(=O)c3c(c(O)c(C)c4c3C(=O)[C@@](C)(O/C=C/[C@H](O[C@H]3C[C@@H]5OCO[C@@H]5[C@@H](C)O3)[C@H]1C)O4)C2=O` (some centres not stated), the IC50 in data set [1] came out at 19 µg/mL (≈ 13.7 µM). Moreover, the MIC in data set [2] is 16 µg/mL (≈ 11.5 µM); in data set [3], over 64 µg/mL; in data set [4], over 64 µg/mL; in data set [5], 8 µg/mL (≈ 5.75 µM); in data set [6], 8 µg/mL (≈ 5.75 µM).
